The record followed here is ChEMBL document CHEMBL1123422, “1-Ethyl-7-[3-[(ethylamino)methyl]-1-pyrrolidinyl]-6,8-difluoro-1,4- dihydro-4-oxo-3-quinoline-carboxylic acid. New quinolone antibacterial with potent gram-positive activity” (1986).

Molecules are shown by their SMILES. ≈ marks a conversion by molar mass, not a printed value.

The MIC is the smallest concentration in the dilution series that meets the test's criterion for growth inhibition. A high value points to weaker potency.

Assay [1] deals with Escherichia coli. Kind of assay: Compound was tested for inhibition of the gram-negative organism Escherichia coli H560. In kind it is functional. An outline of the steps:
(§1)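 MICs read in standard microdilution (microtitration) format against a panel of 10 bacterial organisms; values in µg/mL.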

The target in assay [2] is DNA gyrase (Escherichia coli) (UniProt P0AES6+P0AES4). Kind of assay: Inhibition of DNA gyrase of Escherichia coli H560 cells. An outline of the steps: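 DNA gyrase purified from Escherichia coli H560 cells. Cleavage assay: drug-gyrase-DNA complex denatured, converting closed circular DNA to linear DNA. Linear DNA resolved by gel electrophoresis and stained with ethidium bromide. Value is the minimum drug concentration (µg/mL) giving linear DNA at an intensity relative to oxolinic acid at 10 µg/mL. Aqueous drug stocks made up in 0.1 N NaOH or KOH.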

The subject of a further assay is Klebsiella pneumoniae. Kind of assay: Compound was tested for inhibition of the gram-negative organism Klebsiella pneumoniae MGH-2. The class given is functional. An outline of the steps: as §1
For assay [3], the system named is Mus musculus. Kind of assay: Compound was evaluated for protective dose against the Escherichia coli vogel lethal infection following peroral administration in mouse. The class given is functional. To be noted: po, read-out: PD50. The gist of the method: (§2)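 Acute lethal systemic infection in female Charles River CD-1 mice (18–22 g), challenged intraperitoneally with an estimated 100 median lethal dose in 5% hog gastric mucin. Single doses in a twofold rising series were given with the challenge, sc as aqueous solution or po by gavage in 5% gum acacia. PD50 (mg/kg) was estimated by log probit from survival of eight mice per dose.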

Assay [4] concerns Mus musculus. Kind of assay: Compound was evaluated for protective dose against the Escherichia coli vogel lethal infection following sc administration in mouse. In kind it is functional. The following applies: read-out: PD50. An outline of the steps: as §2
Assay [5] deals with Mus musculus. Kind of assay: Compound was evaluated for protective dose against the […] UC-76 lethal infection following po administration in mouse. The class given is functional. The following applies: read-out: PD50. An outline of the steps: as §2
For assay [6], the system named is Mus musculus. Kind of assay: Compound was evaluated for protective dose against the […] UC-76 lethal infection following sc administration in mouse. In kind it is functional. The following applies: read-out: PD50. The gist of the method: as §2
The subject of assay [7] is Mus musculus. Kind of assay: Compound was evaluated for protective dose against the Streptococcus pneumoniae SV-1 lethal infection following po administration. The class given is functional. The following applies: read-out: PD50. An outline of the steps:
(§3)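 Female Charles River CD-1 mice (18–22 g) were challenged intraperitoneally with an estimated 100 median lethal dose in tryptic soy broth. Single doses, in a twofold rising series, were given at the same time as challenge: subcutaneously as aqueous solution, or orally by gavage in 5% gum acacia. Survival in groups of eight mice per dose gave PD50 (mg/kg) by log probit.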

The subject of a further assay is Pseudomonas aeruginosa. Kind of assay: Compound was tested for inhibition of the gram-negative organism Pseudomonas aeruginosa UI-18. In kind it is functional. The gist of the method:
as §1

A further assay has as its system Providencia rettgeri. Kind of assay: Compound was tested for inhibition of the gram-negative organism Providencia rettgeri H1771. The class given is functional. An outline of the steps: as §1
The subject of a further assay is Enterococcus faecalis. Kind of assay: Compound was tested for inhibition of the […] organism Streptococcus faecalis MGH-2. In kind it is functional. The gist of the method:
as §1

In the next assay the test system is Streptococcus pyogenes. Kind of assay: Compound was tested for inhibition of the […] organism Streptococcus pyogenes C203. The class given is functional. An outline of the steps:
as §1

In assay [8] the test system is Staphylococcus aureus. Kind of assay: Compound was tested for inhibition of the […] organism […] H228. The class given is functional. The gist of the method: as §1
Assay [9] concerns Staphylococcus aureus. Kind of assay: Compound was tested for inhibition of the […] organism […] UC-76. The class given is functional. An outline of the steps:
as §1

In assay [10] the test system is Mus musculus. Kind of assay: Compound was evaluated for protective dose against Streptococcus pneumoniae SV-1 lethal infection following sc administration. The class given is functional. To be noted: read-out: PD50. An outline of the steps:
as §3

The subject of assay [11] is Escherichia coli. Kind of assay: Compound was tested for inhibition of the gram-negative organism Escherichia coli vogel. In kind it is functional. The gist of the method: as §1
For the next assay, the system named is Enterobacter cloacae. Kind of assay: Compound was tested for inhibition of the gram-negative organism […] HA 2646. The class given is functional.

Regarding `O=C(O)c1cn(C2CC2)c2cc(N3CCNCC3)c(F)cc2c1=O` [CIPROFLOXACIN], the MIC is 0.025 µg/mL (≈ 0.0754 µM) against Escherichia coli [1]; 0.1 µg/mL (≈ 0.302 µM) against Klebsiella pneumoniae; 0.4 µg/mL (≈ 1.21 µM) with Pseudomonas aeruginosa; 0.1 µg/mL (≈ 0.302 µM) against Providencia rettgeri; 0.8 µg/mL (≈ 2.41 µM) against Enterococcus faecalis; 0.8 µg/mL (≈ 2.41 µM) against Streptococcus pyogenes. The minimum inhibitory concentration (MIC) worked out at 3.1 µg/mL (≈ 9.36 µM) in the assay on Staphylococcus aureus [8] and 0.2 µg/mL (≈ 0.604 µM) against Staphylococcus aureus [9]. Moreover, the Min concentration in assay [2] amounted to 0.5 µg/mL. For the same molecule, the ED50 is 1.2 mg/kg in the assay on Mus musculus [3]; 0.25 mg/kg in the assay with Mus musculus [4]; 9.5 mg/kg in the assay with Mus musculus [5]; 3 mg/kg in the assay on Mus musculus [6]; greater than 100 mg/kg with Mus musculus [7]; 18 mg/kg in the assay on Mus musculus [10].

`CCn1cc(C(=O)O)c(=O)c2cc(F)c(N3CCNCC3)nc21` [ENOXACIN]: the MIC in the assay on Escherichia coli [1] came out at 0.1 µg/mL (≈ 0.312 µM); in the assay on Escherichia coli [11] it was 0.2 µg/mL (≈ 0.624 µM); against Enterobacter cloacae, 0.2 µg/mL (≈ 0.624 µM); in the assay on Klebsiella pneumoniae, 0.2 µg/mL (≈ 0.624 µM); against Pseudomonas aeruginosa it was 1.6 µg/mL (≈ 4.99 µM); against Providencia rettgeri, 0.1 µg/mL (≈ 0.312 µM). Also, the MIC in the assay with Enterococcus faecalis was determined as 3.1 µg/mL (≈ 9.68 µM); with Streptococcus pyogenes it was 12.5 µg/mL (≈ 39 µM); against Staphylococcus aureus [8], 1.6 µg/mL (≈ 4.99 µM); in the assay with Staphylococcus aureus [9], 0.4 µg/mL (≈ 1.25 µM). Besides, the Min concentration in assay [2] was determined as 5 µg/mL. Moreover, the ED50 in the assay on Mus musculus [3] was 3 mg/kg; with Mus musculus [4], 2 mg/kg; with Mus musculus [5] it was 12 mg/kg; with Mus musculus [6], 10 mg/kg; in the assay with Mus musculus [7] it was greater than 200 mg/kg; with Mus musculus [10] it was greater than 100 mg/kg.

On to `CCn1cc(C(=O)O)c(=O)c2ccc(C)nc21` [NALIDIXIC ACID], for which the MIC against Escherichia coli [1] is 6.3 µg/mL (≈ 27.1 µM); against Escherichia coli [11], 3.1 µg/mL (≈ 13.3 µM); in the assay with Enterobacter cloacae it was 6.3 µg/mL (≈ 27.1 µM); against Klebsiella pneumoniae it was 6.3 µg/mL (≈ 27.1 µM); with Pseudomonas aeruginosa it was greater than 100 µg/mL; against Providencia rettgeri, 6.3 µg/mL (≈ 27.1 µM). In addition, the MIC in the assay with Enterococcus faecalis was greater than 100 µg/mL; in the assay with Streptococcus pyogenes, greater than 100 µg/mL; against Staphylococcus aureus [8], 100 µg/mL (≈ 431 µM); against Staphylococcus aureus [9], 25 µg/mL (≈ 108 µM). The same molecule yielded a Min concentration in [2] of 50 µg/mL. For the same molecule, the ED50 in the assay with Mus musculus [3] is 45 mg/kg; in the assay on Mus musculus [4] it was 26 mg/kg; with Mus musculus [5], greater than 100 mg/kg; with Mus musculus [6] it was greater than 100 mg/kg; in the assay with Mus musculus [7] it was greater than 100 mg/kg; in the assay with Mus musculus [10], greater than 100 mg/kg.

As for `CC1COc2c(N3CCN(C)CC3)c(F)cc3c(=O)c(C(=O)O)cn1c23` (centres undefined) [OFLOXACIN], the MIC against Escherichia coli [11] was 0.1 µg/mL (≈ 0.277 µM); in the assay with Enterobacter cloacae, 0.1 µg/mL (≈ 0.277 µM); against Klebsiella pneumoniae, 0.1 µg/mL (≈ 0.277 µM); against Pseudomonas aeruginosa it was 0.4 µg/mL (≈ 1.11 µM); against Providencia rettgeri it was 0.2 µg/mL (≈ 0.553 µM); in the assay on Enterococcus faecalis, 0.8 µg/mL (≈ 2.21 µM). Besides, the MIC against Streptococcus pyogenes was 0.8 µg/mL (≈ 2.21 µM); against Staphylococcus aureus [9], 0.1 µg/mL (≈ 0.277 µM). This molecule came in with a Min concentration in [2] of 5 µg/mL. Further, the ED50 with Mus musculus [3] was determined as 2 mg/kg; in the assay on Mus musculus [4], 0.8 mg/kg; in the assay on Mus musculus [5] it was 11 mg/kg; in the assay on Mus musculus [6] it was 5 mg/kg; with Mus musculus [7], 68 mg/kg; in the assay with Mus musculus [10], 38 mg/kg.

For the molecule `CCn1cc(C(=O)O)c(=O)c2cc3c(cc21)OCO3` [OXOLINIC ACID], the MIC stood at 0.2 µg/mL (≈ 0.766 µM) in the assay on Escherichia coli [1]; 0.2 µg/mL (≈ 0.766 µM) against Escherichia coli [11]; 0.4 µg/mL (≈ 1.53 µM) against Enterobacter cloacae; 0.2 µg/mL (≈ 0.766 µM) in the assay with Klebsiella pneumoniae; 6.3 µg/mL (≈ 24.1 µM) with Pseudomonas aeruginosa; 0.1 µg/mL (≈ 0.383 µM) against Providencia rettgeri. For the same molecule, the minimal inhibitory concentration (MIC) in the assay on Enterococcus faecalis is 12.5 µg/mL (≈ 47.9 µM); against Streptococcus pyogenes it was greater than 100 µg/mL; against Staphylococcus aureus [8] it was 1.6 µg/mL (≈ 6.12 µM); against Staphylococcus aureus [9], 0.8 µg/mL (≈ 3.06 µM). Besides, in assay [2], the Min concentration amounted to 10 µg/mL. The ED50 in the assay on Mus musculus [3] is 17 mg/kg; in the assay on Mus musculus [4], 9 mg/kg; in the assay with Mus musculus [5], greater than 100 mg/kg; with Mus musculus [6], 63 mg/kg.

Regarding `CCn1cc(C(=O)O)c(=O)c2cc(F)c(N3CCN(C)CC3)cc21` [PEFLOXACIN], the minimal inhibitory concentration (MIC) in the assay with Escherichia coli [1] stood at 0.1 µg/mL (≈ 0.3 µM); against Escherichia coli [11] it was 0.025 µg/mL (≈ 0.075 µM); in the assay with Klebsiella pneumoniae it was 0.05 µg/mL (≈ 0.15 µM); in the assay on Pseudomonas aeruginosa, 0.4 µg/mL (≈ 1.2 µM); against Providencia rettgeri it was 0.05 µg/mL (≈ 0.15 µM); in the assay with Enterococcus faecalis it was 0.8 µg/mL (≈ 2.4 µM). Moreover, the MIC stood at 0.8 µg/mL (≈ 2.4 µM) in the assay on Streptococcus pyogenes, 0.2 µg/mL (≈ 0.6 µM) in the assay with Staphylococcus aureus [8] and 0.1 µg/mL (≈ 0.3 µM) against Staphylococcus aureus [9]. Also, the ED50 in the assay with Mus musculus [3] stood at 2.8 mg/kg; in the assay with Mus musculus [4], 1.6 mg/kg; in the assay on Mus musculus [5], 9.5 mg/kg; in the assay on Mus musculus [6], 3.7 mg/kg; in the assay on Mus musculus [7] it was 200 mg/kg; in the assay on Mus musculus [10], 96 mg/kg.
